pIC50: −log10 of the molar value. No end group written: not given here.
How the values were obtained:
[1] = test system: syndecan-1; conditions: membrane-associated proteoglycan; cited from earlier work
[2] = test system: cell attachment; conditions: cited from earlier work; for cell adhesion (AG73 and EF-1 together): synergetic interaction of syndecan and integrin α2β1
[3] = cited from earlier work
[4] = test system: syndecans; conditions: membrane-associated proteoglycans; cited from earlier work
[5] = molecular target: T1, rec-α5LG45 protein—heparin binding (Mus musculus, UniProt Q61001); assay: Peptide inhibition of heparin-binding to rec-α5LG45
T1 sequence (Q61001 3318-3718): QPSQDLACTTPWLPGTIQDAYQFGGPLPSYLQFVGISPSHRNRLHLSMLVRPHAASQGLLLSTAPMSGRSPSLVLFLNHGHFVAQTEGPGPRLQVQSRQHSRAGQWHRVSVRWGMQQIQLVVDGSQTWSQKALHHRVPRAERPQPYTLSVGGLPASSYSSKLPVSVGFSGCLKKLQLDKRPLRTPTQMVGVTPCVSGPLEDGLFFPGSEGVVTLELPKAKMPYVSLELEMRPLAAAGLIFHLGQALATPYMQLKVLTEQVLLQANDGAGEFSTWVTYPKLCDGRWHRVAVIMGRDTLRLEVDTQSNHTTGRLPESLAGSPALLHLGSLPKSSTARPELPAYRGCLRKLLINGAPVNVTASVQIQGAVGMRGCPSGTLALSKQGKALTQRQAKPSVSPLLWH
Summary of the method: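 Mouse laminin α5 LG45 fused to human IgG Fc, expressed in transfected 293T cells, purified on Protein A then heparin-Sepharose. The protein (3 µg), heparin-Sepharose beads (1 mg) and varying peptide amounts were incubated for 1 h at 4 °C in 70 µL of 10 mM Tris-HCl pH 7.4 with 100 mM NaCl. Beads were washed twice. Bound protein was detected by reducing 8% SDS-PAGE and anti-human Fc Western blot with ECL. Run in triplicate.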

[6] = test system: syndecan-4; conditions: cited from earlier work

pIC50 [5]	Substance	heparin-binding [3]	interaction with syndecans [4]	other results
	RKRLQVQLSIRT [AG73]	the strongest heparin-binding peptide	interact with syndecans	syndecan-1 binding [1]: binds syndecan-1; cell adhesion (AG73 and EF-1 together) [2]: cooperate and induce cell adhesion; heparin/heparan sulfate binding [3]: heparin/heparan sulfate binding
	DYATLQLQEGRLHFMFDLG [EF-1]			cell adhesion (AG73 and EF-1 together) [2]: cooperate and induce cell adhesion
5.23	AGQWHRVSVRWG-NH2 [A5G81, AGQWHRVSVRWG]			
4.04	GPLPSYLQFVGI-NH2 [A5G71, GPLPSYLQFVGI]			
	TLFLAHGRLVFM [A4G82]	exhibited heparin- and syndecan-4-binding	interact with syndecans	cell attachment activity [2]: cell attachment activity; syndecan-4-binding [6]: exhibited heparin- and syndecan-4-binding
	KNSFMALYLSKG [A3G75]	heparin-binding sequence	interact with syndecans	
5.15	LVLFLNHGHFVA-NH2 [A5G77, LVLFLNHGHFVA]			
6.08	KMPYVSLELEMR-NH2 [A5G94, KMPYVSLELEMR]			
	GLIYYVAHQNQM [AG75]	heparin-binding		

Reference: PMC2756285 (Biochemistry, 2009)
